Results: PMC5028280 (Neuropharmacology, 2016)

Assays:
male ICR mice [1] = assay: Functional observational battery; format: in vivo, mouse; conditions: i.v.; for FOB Home cage activity: doses with significant differences vs vehicle: CNS Activity domain, ↓ decrease vs vehicle, N = 6/dose; for FOB Gait: doses with significant differences vs vehicle / FOB Muscle tone: doses with significant differences vs vehicle / FOB Posture: doses with significant differences vs vehicle / FOB Forelimb placing: doses with significant differences vs vehicle: Muscle tone/Equilibrium domain; for FOB Startle response: doses with significant differences vs vehicle / FOB Approach response: doses with significant differences vs vehicle: Sensorimotor Reactivity domain; for FOB Tonus: doses with significant differences vs vehicle / FOB Tail elevation: doses with significant differences vs vehicle: CNS Excitability domain, ↑ increase vs vehicle
Summary of the method: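 Male ICR mice, each given one dose only, n=6 per dose; housed at 20–22°C on a 12-h light/dark cycle with food ad libitum. Approach and startle after observer interference were scored as categorical measures. Each compound's vehicle group was pooled into one vehicle group, and each dose was compared with it. Tests: Fisher's exact (categorical), Kruskal-Wallis (ordinal), one-way ANOVA (continuous).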

5-HT2B [2] = target: T1, 5-HT2B (Homo sapiens, UniProt P41595); assay: 5-HT2B antagonism functional assay; format: cell-based; conditions: mean of 3 replicates; for IC50: read-out: 5-HT2B Antagonism IC50
T1 sequence (P41595 whole entry): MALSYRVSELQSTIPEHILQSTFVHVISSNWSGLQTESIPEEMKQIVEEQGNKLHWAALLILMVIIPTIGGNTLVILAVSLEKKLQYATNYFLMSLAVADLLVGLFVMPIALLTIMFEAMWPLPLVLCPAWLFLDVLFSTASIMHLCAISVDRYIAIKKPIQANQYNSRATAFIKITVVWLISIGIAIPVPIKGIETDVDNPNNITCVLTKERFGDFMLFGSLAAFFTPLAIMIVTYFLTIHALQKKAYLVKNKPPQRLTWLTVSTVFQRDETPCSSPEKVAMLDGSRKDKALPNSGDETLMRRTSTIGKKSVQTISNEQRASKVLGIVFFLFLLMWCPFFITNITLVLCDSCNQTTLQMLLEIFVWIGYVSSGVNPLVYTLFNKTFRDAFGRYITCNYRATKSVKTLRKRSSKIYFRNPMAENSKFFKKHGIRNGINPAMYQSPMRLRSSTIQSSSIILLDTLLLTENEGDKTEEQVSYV

[3] = Urinary metabolite identification; format: in vivo, mouse; conditions: II = glucuronic acid conjugate; X = identified
hERG = hERG (Homo sapiens, UniProt Q12809); assay: hERG channel assay; format: cell-based; conditions: inhibition of hERG channels, mean of 3 replicates; for EC50: read-out: hERG Channels EC50
hERG, sequence (Q12809 whole entry): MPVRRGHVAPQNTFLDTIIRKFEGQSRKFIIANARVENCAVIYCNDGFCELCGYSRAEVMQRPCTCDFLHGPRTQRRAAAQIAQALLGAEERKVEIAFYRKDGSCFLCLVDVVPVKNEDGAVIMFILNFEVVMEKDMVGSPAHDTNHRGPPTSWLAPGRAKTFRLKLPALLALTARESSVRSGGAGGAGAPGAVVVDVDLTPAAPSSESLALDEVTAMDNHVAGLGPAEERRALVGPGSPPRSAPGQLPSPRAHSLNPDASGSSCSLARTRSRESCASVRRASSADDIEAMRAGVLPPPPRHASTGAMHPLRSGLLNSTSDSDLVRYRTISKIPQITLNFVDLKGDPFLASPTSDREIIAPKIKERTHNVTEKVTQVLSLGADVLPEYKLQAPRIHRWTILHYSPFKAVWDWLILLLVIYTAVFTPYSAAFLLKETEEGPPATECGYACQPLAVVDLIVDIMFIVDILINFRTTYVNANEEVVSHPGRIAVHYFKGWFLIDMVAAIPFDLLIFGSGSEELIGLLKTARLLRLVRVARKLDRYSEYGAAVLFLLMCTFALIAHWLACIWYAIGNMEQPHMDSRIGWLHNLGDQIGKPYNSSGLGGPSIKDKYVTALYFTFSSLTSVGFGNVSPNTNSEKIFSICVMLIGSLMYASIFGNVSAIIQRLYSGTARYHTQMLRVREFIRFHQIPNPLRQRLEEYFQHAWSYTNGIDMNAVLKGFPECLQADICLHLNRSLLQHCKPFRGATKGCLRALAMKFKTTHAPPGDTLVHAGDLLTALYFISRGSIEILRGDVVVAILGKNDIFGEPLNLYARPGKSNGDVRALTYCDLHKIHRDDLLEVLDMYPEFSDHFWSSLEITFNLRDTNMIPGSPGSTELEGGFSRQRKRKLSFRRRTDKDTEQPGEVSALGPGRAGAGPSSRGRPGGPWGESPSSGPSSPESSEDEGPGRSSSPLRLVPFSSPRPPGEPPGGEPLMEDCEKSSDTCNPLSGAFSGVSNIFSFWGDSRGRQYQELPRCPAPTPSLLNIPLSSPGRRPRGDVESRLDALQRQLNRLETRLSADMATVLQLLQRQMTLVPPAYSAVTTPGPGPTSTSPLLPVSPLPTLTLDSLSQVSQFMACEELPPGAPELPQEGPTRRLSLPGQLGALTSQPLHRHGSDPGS

5-HT2B [4] = target: T1, 5-HT2B; assay: NIMH PDSP secondary binding assay, 5-HT2B; conditions: read-out: 5-HT2B binding affinity Ki; mean of 3 replications
5-HT2C = target: T2, 5-HT2C (Homo sapiens, UniProt P28335); assay: NIMH PDSP secondary binding assay, 5-HT2C; conditions: read-out: 5-HT2C binding affinity Ki; mean of 3 replications
T2 sequence (P28335 33-458): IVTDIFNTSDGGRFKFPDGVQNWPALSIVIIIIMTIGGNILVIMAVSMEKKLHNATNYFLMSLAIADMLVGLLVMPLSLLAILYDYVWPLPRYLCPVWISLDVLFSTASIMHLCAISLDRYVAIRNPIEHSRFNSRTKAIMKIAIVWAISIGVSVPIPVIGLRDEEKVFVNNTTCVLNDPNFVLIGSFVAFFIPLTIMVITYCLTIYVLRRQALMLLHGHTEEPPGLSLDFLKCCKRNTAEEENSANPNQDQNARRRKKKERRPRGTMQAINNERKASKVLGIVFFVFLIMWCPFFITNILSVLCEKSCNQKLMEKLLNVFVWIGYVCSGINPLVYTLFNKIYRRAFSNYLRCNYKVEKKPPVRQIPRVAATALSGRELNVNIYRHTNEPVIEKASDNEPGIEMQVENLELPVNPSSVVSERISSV

male C57/Bl6J mice [5] = assay: Drug discrimination, mice trained to discriminate 0.3 mg/kg JWH-018 from vehicle; format: in vivo, mouse; conditions: for Response rates compared to vehicle: 1 mg/kg JWH-018, 10 mg/kg THC, JWH-073 across the dose range tested; for Fold less potent than JWH-018 in JWH-018 discrimination: from ED50 values; for ED50 for substitution for the 0.3 mg/kg JWH-018 training dose / Substitution for the 0.3 mg/kg JWH-018 training dose: i.p.; for ED50 for substitution for the 0.3 mg/kg JWH-018 training dose: 30 min before session; for Substitution for the 0.3 mg/kg JWH-018 training dose: percentage of responses on JWH-018-associated lever
5-HT6 = 5-HT6 (Homo sapiens, UniProt P50406); assay: NIMH PDSP secondary binding assay, 5-HT6; conditions: read-out: 5-HT6 binding affinity Ki; mean of 3 replications
5-HT6, sequence (P50406 whole entry): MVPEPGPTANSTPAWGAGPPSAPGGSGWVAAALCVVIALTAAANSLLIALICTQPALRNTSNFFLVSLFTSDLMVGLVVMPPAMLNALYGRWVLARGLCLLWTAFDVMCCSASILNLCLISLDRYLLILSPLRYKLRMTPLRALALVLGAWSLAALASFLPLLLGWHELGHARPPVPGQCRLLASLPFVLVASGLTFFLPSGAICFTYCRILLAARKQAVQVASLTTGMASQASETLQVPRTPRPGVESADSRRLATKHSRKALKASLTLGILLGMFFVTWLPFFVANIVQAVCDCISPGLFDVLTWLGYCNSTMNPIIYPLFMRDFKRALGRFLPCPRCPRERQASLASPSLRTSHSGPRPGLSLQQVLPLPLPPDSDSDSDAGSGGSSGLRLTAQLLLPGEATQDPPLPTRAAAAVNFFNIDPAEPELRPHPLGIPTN

male C57/Bl6J mice [6] = assay: Drug discrimination, mice trained to discriminate 5.6 mg/kg THC from vehicle; format: in vivo, mouse
male ICR mice [7] = assay: FOB, cannabinoid receptor antagonism of 3 mg/kg JWH-018 effects; format: in vivo, mouse; conditions: rimonabant/vehicle and SR144528/vehicle groups; all mice
[8] = Autonomic Effects domain, categorical, ---- no significant effect
[9] = categorical, ---- no significant effect

CCCCCn1cc(C(=O)c2ccc(CC)c3ccccc23)c2ccccc21 [JWH-210]
FOB Exophthalmus: doses with significant differences vs vehicle (male ICR mice [1]; [8]): (0.3) mg/kg | FOB Home cage activity: doses with significant differences vs vehicle (male ICR mice [1]): ↓ (0.1-3) mg/kg | FOB Gait: doses with significant differences vs vehicle (male ICR mice [1]; [9]): (0.1-3) mg/kg | FOB Muscle tone: doses with significant differences vs vehicle (male ICR mice [1]; [9]): (0.3-3) mg/kg | FOB Posture: doses with significant differences vs vehicle (male ICR mice [1]; [9]): (0.1-3) mg/kg | FOB Startle response: doses with significant differences vs vehicle (male ICR mice [1]; [9]): (0.3-3) mg/kg | 5-HT2B Antagonism Emax (5-HT2B [2]): 100% | IC50 (5-HT2B [2]): 2870 µM | Monohydroxylation metabolite in urine, phase II [3]: no monohydroxyl glucuronide was observed | hERG Channels EC50 (hERG): Not active | hERG Channels Emax (hERG): lacked efficacy

CCCCCn1cc(C(=O)Cc2ccccc2)c2ccccc21 [JWH-167]
FOB Exophthalmus: doses with significant differences vs vehicle (male ICR mice [1]; [8]): (1) mg/kg | FOB Piloerection: doses with significant differences vs vehicle (male ICR mice [1]; [8]): (10-30) mg/kg | FOB Home cage activity: doses with significant differences vs vehicle (male ICR mice [1]): ↓ (3-30) mg/kg | FOB Tonus: doses with significant differences vs vehicle (male ICR mice [1]; ---- no significant effect): ↑ (10) mg/kg | FOB Forelimb placing: doses with significant differences vs vehicle (male ICR mice [1]; [9]): (10-30) mg/kg | FOB Gait: doses with significant differences vs vehicle (male ICR mice [1]; [9]): (3-30) mg/kg | FOB Muscle tone: doses with significant differences vs vehicle (male ICR mice [1]; [9]): (3-30) mg/kg | FOB Posture: doses with significant differences vs vehicle (male ICR mice [1]; [9]): (1-30) mg/kg | FOB Approach response: doses with significant differences vs vehicle (male ICR mice [1]; [9]): (3-30) mg/kg | FOB Startle response: doses with significant differences vs vehicle (male ICR mice [1]; [9]): (3-30) mg/kg | 5-HT2B Antagonism Emax (5-HT2B [2]): 100% | IC50 (5-HT2B [2]): 47.7 µM | Ki (5-HT2B [4]): 1.25 µM | Ki (5-HT2C): 4.82 µM | hERG Channels Emax (hERG): 81% | EC50 (hERG): 13.8 µM

CCCCCc1cc(O)c2c(c1)OC(C)(C)[C@@H]1CCC(C)=C[C@@H]21 [THC, Δ^9-tetrahydrocannabinol, reference compound]
FOB Home cage activity: doses with significant differences vs vehicle (male ICR mice [1]): ↓ (0.3-10) mg/kg | FOB Tail elevation: doses with significant differences vs vehicle (male ICR mice [1]; ---- no significant effect): ↑ (3) mg/kg | FOB Posture: doses with significant differences vs vehicle (male ICR mice [1]; [9]): (3-10) mg/kg | Ki (5-HT2B [4]): 0.765 µM | Response rates compared to vehicle (male C57/Bl6J mice [5]): significantly decreased response rates | Fold less potent than JWH-018 in JWH-018 discrimination (male C57/Bl6J mice [5]): ~10 fold | ED50 for substitution for the 0.3 mg/kg JWH-018 training dose (male C57/Bl6J mice [5]): 4.08 µmol/kg | Substitution for the 0.3 mg/kg JWH-018 training dose (male C57/Bl6J mice [5]): fully and dose-dependently substituted

O=C(c1cccc2ccccc12)c1cn(CCCCCF)c2ccccc12 [AM-2201]
FOB Home cage activity: doses with significant differences vs vehicle (male ICR mice [1]): ↓ (0.03-1) mg/kg | FOB Tonus: doses with significant differences vs vehicle (male ICR mice [1]; ---- no significant effect): ↑ (0.3-1) mg/kg | FOB Muscle tone: doses with significant differences vs vehicle (male ICR mice [1]; [9]): (0.1-1) mg/kg | FOB Posture: doses with significant differences vs vehicle (male ICR mice [1]; [9]): (0.03-1) mg/kg | FOB Approach response: doses with significant differences vs vehicle (male ICR mice [1]; [9]): (0.1-1) mg/kg | 5-HT2B Antagonism Emax (5-HT2B [2]): 100% | IC50 (5-HT2B [2]): 23.9 µM | Ki (5-HT2B [4]): 0.192 µM | Ki (5-HT6): 0.693 µM | hERG Channels Emax (hERG): 70% | EC50 (hERG): 3.35 µM

CCCCn1cc(C(=O)c2cccc3ccccc23)c2ccccc21 [JWH-073]
FOB Home cage activity: doses with significant differences vs vehicle (male ICR mice [1]): ↓ (0.3-3) mg/kg | FOB Tail elevation: doses with significant differences vs vehicle (male ICR mice [1]; ---- no significant effect): ↑ (1) mg/kg | FOB Forelimb placing: doses with significant differences vs vehicle (male ICR mice [1]; [9]): (0.3) mg/kg | FOB Gait: doses with significant differences vs vehicle (male ICR mice [1]; [9]): (0.3-3) mg/kg | FOB Muscle tone: doses with significant differences vs vehicle (male ICR mice [1]; [9]): (1-3) mg/kg | FOB Posture: doses with significant differences vs vehicle (male ICR mice [1]; [9]): (1-3) mg/kg | FOB Approach response: doses with significant differences vs vehicle (male ICR mice [1]; [9]): (1-3) mg/kg | FOB Startle response: doses with significant differences vs vehicle (male ICR mice [1]; [9]): (3) mg/kg | 5-HT2B Antagonism Emax (5-HT2B [2]): 100% | IC50 (5-HT2B [2]): 19.3 µM | Ki (5-HT2B [4]): 0.184 µM | Response rates compared to vehicle (male C57/Bl6J mice [5]): significant decreases were not observed | Fold less potent than JWH-018 in JWH-018 discrimination (male C57/Bl6J mice [5]): about 5 fold | ED50 for substitution for the 0.3 mg/kg JWH-018 training dose (male C57/Bl6J mice [5]): 2.11 µmol/kg | Substitution for the 0.3 mg/kg JWH-018 training dose (male C57/Bl6J mice [5]): fully and dose-dependently substituted | hERG Channels Emax (hERG): 59% | EC50 (hERG): 9.71 µM

CCCCCn1cc(C(=O)c2ccc(OC)c3ccccc23)c2ccccc21 [JWH-081]
FOB Home cage activity: doses with significant differences vs vehicle (male ICR mice [1]): ↓ (0.1-1) mg/kg | FOB Gait: doses with significant differences vs vehicle (male ICR mice [1]; [9]): (0.3-1) mg/kg | FOB Muscle tone: doses with significant differences vs vehicle (male ICR mice [1]; [9]): (0.3) mg/kg | FOB Posture: doses with significant differences vs vehicle (male ICR mice [1]; [9]): (0.3-1) mg/kg | FOB Approach response: doses with significant differences vs vehicle (male ICR mice [1]; [9]): (1) mg/kg | FOB Startle response: doses with significant differences vs vehicle (male ICR mice [1]; [9]): (1) mg/kg | 5-HT2B Antagonism IC50 (5-HT2B [2]): Not active | hERG Channels EC50 (hERG): Not active | hERG Channels Emax (hERG): lacked efficacy

CN1CCN2c3ccccc3Cc3ccccc3C2C1 (centres unmarked) [mianserin]
Percentage of THC-lever responding, mianserin 0.1, 0.3, and 3 mg/kg (male C57/Bl6J mice [6]; co-administered with either vehicle or 5.6 mg/kg THC): did not alter this pattern | Percentage of THC-lever responding, 1 mg/kg mianserin plus 5.6 mg/kg THC (male C57/Bl6J mice [6]; compared to 5.6 mg/kg THC alone): significantly lower | Substitution for THC in mice trained to discriminate THC (male C57/Bl6J mice [6]; mianserin tested alone, i.p.): did not substitute | Overall responding on both levers (response rate), 3 mg/kg mianserin (male C57/Bl6J mice [6]; with vehicle or THC): significantly suppressed | Responding on the JWH-018 lever, 3 mg/kg mianserin co-administered with 0.3 mg/kg JWH-018 (male C57/Bl6J mice [5]; compared to 0.3 mg/kg JWH-018 alone): significantly decreased | Responding on the JWH-018 lever, 3 mg/kg mianserin (plus vehicle) (male C57/Bl6J mice [5]; compared to vehicle alone): significantly increased | Substitution of the JWH-018 training dose (0.3 mg/kg), mianserin at doses up 1 mg/kg (male C57/Bl6J mice [5]; mianserin plus 0.3 mg/kg JWH-018): not altered | Overall response rate, mianserin 1 and 3 mg/kg administered with JWH-018 (male C57/Bl6J mice [5]; mouse, in vivo): significantly suppressed | Substitution for the 0.3 mg/kg JWH-018 training dose (male C57/Bl6J mice [5]): failed to substitute for or antagonize

Cc1c(C(=O)NN2CCCCC2)nn(-c2ccc(Cl)cc2Cl)c1-c1ccc(Cl)cc1 [rimonabant]
Response rates in antagonism tests (male C57/Bl6J mice [5]; 3 mg/kg antagonist with vehicle or 0.3 mg/kg JWH-018): significantly decreased

SR144528 [reference compound]
FOB selected measures, antagonist 3 mg/kg i.p. plus vehicle (male ICR mice [7]): Normal responses
